Our source for the minimal effective dose, ED50 and IC50 values is ChEMBL document CHEMBL1123131, “Examination of a series of 8-[3-[bis(4-fluorophenyl)amino]propyl]-1-aryl-1,3,8- triazaspiro[4.5]decan-4-ones as potential antipsychotic agents” (J Med Chem, 1985).

Assay [1] has as its system Mus musculus. Nature of the assay: Antipsychotic activity using locomotor activity (LMA)-inverted screen test in mice (i.p. admin.). The format is functional. Particulars: ip, read-out: MED. The gist of the method:
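Unfasted male Swiss-Webster mice, 20–30 g, nine per dose; ip 1 h before testing in 0.2% methocel, 10 mL/kg; 10, 30, 100 mg/kg, three replicates. Inverted-screen falloff over 60 s, then photocell locomotion for 60 min versus vehicle. MED = lowest dose giving >60% locomotor inhibition with <60% falloff.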

The species entered for assay [2] is Rattus norvegicus. In words: Activity against the suppression of high base line self stimulation with electrodes in the medial forebrain of the posterior hypothalamus of male hooded rats (Peroral admin.). Format: functional. As to conditions: po. The method in brief:
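Male hooded rats with electrodes in the medial forebrain bundle of the posterior hypothalamus; rapid high base-line self-stimulation rates served as base lines. Oral dosing, behaviour recorded continuously on cumulative recorders. Active if base-line rate was reduced by 50% for 1.5 h or more. Four rats per dose; ED50 by computer analysis (linear regression from doses bracketing the ED50).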

In assay [3] the test system is Rattus norvegicus. Nature of the assay: The compound was tested (after peroral administration) for its ability to induce catalepsy in rats. Format: functional. Particulars: po. The gist of the method:
(§1)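 Fasted male Long-Evans hooded rats, 180–220 g, used once; oral intubation, suspended in 0.2% methylcellulose if insoluble. At least three doses, eight rats per dose. Forepaws placed on a horizontal rod 11.5 cm high, read every 30 min for 1 h then hourly to 6 h, 24 h if needed. Partial scores summed; ED50 by nonlinear regression.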

A short description of assay [4]: Minimal effective dose (after peroral administration) required for signs of EPS in cebus monkeys. The format is functional. As to conditions: po; read-out: MED.
Assay [5] addresses Muscarinic acetylcholine receptor. In words: The compound was tested for inhibition of [3H]QNB binding to Muscarinic acetylcholine receptor. The format is protein assay.
The test system of assay [6] is Rattus norvegicus. Nature of the assay: The compound was tested (after peroral administration) for inhibition of sidman avoidance in rat. Format: functional. Particulars: po. The method in brief:
(§2)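 Mature male Long-Evans rats or squirrel monkeys trained on a modified Sidman avoidance lever schedule with 0.5-s shock; 6-h sessions, given orally. Response expressed as % inhibition of nondrug avoidance responding, each animal its own control. At least three doses, four animals each, sessions at least 1 week apart; ED50 by nonlinear regression.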

A short description of assay [7]: The compound was tested (after peroral administration) for its ability to induced catalepsy in squirrel monkeys. The format is functional. Particulars: po. The method in brief: (§3)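 Adult squirrel monkeys, 600–1000 g, fasted overnight, oral dosing with at least 1 week between dosings. Observed hourly for at least 6 h and at 24 h. Four animals per dose, at least three doses; ED50 by nonlinear regression for quantal data.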

A short description of assay [8]: The compound was (after peroral administration) tested for inhibition of sidman avoidance in squirrel monkeys. As to conditions: po. The format is functional. The method in brief: as §2
Assay [9] deals with T1, Adrenergic receptor alpha-1 (Rattus norvegicus, UniProt P15823+P23944+P43140).
T1 sequence (P15823 whole entry): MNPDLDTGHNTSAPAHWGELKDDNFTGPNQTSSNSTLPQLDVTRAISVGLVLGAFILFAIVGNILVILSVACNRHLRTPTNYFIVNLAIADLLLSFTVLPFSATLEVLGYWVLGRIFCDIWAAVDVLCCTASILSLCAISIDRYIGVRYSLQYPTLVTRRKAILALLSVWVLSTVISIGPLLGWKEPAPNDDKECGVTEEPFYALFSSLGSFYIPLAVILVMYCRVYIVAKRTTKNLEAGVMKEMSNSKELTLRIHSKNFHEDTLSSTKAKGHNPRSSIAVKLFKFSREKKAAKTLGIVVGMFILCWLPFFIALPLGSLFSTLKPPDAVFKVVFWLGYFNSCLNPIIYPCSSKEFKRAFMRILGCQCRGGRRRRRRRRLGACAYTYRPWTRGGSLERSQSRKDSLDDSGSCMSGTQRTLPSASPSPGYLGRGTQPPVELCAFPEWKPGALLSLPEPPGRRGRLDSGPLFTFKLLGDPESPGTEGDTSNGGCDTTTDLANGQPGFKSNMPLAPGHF
T1 sequence (P23944 whole entry): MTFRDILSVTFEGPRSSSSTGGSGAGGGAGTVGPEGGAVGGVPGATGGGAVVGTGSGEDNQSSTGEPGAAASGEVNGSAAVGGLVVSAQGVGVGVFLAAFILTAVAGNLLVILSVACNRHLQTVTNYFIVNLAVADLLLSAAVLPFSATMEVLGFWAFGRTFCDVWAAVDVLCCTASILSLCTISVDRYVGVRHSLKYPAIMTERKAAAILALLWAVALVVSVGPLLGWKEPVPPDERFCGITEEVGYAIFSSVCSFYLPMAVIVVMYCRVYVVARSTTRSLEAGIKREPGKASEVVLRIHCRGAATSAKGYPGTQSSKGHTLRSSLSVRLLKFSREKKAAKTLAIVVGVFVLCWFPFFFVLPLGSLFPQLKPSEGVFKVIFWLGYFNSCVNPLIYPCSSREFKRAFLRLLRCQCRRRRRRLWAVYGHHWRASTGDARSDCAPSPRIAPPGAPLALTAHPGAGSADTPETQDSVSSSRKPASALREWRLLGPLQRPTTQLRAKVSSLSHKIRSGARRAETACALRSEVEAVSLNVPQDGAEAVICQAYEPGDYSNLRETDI
T1 sequence (P43140 whole entry): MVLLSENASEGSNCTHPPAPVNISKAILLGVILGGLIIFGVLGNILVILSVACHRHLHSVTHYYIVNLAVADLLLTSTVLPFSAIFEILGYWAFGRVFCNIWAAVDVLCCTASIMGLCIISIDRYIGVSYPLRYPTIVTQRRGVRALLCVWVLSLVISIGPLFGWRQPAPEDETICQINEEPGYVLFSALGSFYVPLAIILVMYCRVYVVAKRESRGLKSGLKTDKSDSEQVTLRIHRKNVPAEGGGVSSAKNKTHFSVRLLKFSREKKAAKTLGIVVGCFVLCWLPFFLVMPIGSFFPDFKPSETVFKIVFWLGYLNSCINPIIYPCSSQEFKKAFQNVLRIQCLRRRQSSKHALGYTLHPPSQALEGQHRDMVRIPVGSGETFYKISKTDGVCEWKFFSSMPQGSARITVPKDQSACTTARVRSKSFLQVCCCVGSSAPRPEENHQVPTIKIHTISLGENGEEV

The nature of assay [10]: Minimal effective dose required for signs of EPS in cebus monkeys. Format: functional. Particulars: read-out: MED.
The species named for assay [11] is Rattus norvegicus. Nature of the assay: The compound was tested for inhibition of sidman avoidance in rat. Format: functional. The method in brief:
as §2

Assay [12] is filed under the species Rattus norvegicus. Nature of the assay: The compound was tested for its ability to induced catalepsy in rats. The format is functional. The gist of the method: as §1
The nature of assay [13]: The compound was tested for its ability to induced catalepsy in squirrel monkeys. The format is functional. The method in brief: as §3
The nature of assay [14]: The compound was tested for inhibition of sidman avoidance in squirrel monkeys. Format: functional. The method in brief:
as §2

Each structure is given as a SMILES string. Where only a bound is given, the exact number is not on record here.

For the compound `O=C1NCN(c2cccc(F)c2)C12CCN(CCCN(c1ccc(F)cc1)c1ccc(F)cc1)CC2`, the minimal effective dose in [1] was 30 mg/kg. For the same compound, the figures for the ED50 in assay [2] and in assay [3] were 0.78 mg/kg and 4.1 mg/kg, respectively.
In the case of `O=C1N(Cc2ccccc2)CN(c2ccccc2)C12CCN(CCCN(c1ccc(F)cc1)c1ccc(F)cc1)CC2`, the minimal effective dose in assay [1] is over 100 mg/kg.
With `O=C(CCCN1CCC2(CC1)C(=O)NCN2c1ccccc1)c1ccc(F)cc1` [SPIPERONE], the minimal effective dose in assay [1] is under 10 mg/kg. In addition, the ED50 (in general, the dose that gives a 50% effect, or the effect in half of the subjects) stood at 1.28 mg/kg in assay [2] and 10.8 mg/kg in assay [3].
For `O=C1NCN(c2cccc(C(F)(F)F)c2)C12CCN(CCCN(c1ccc(F)cc1)c1ccc(F)cc1)CC2`, the minimal effective dose in assay [1] is over 100 mg/kg.
On to `CN1CN(c2cccc(C(F)(F)F)c2)C2(CCN(CCCN(c3ccc(F)cc3)c3ccc(F)cc3)CC2)C1=O`, for which the minimal effective dose in assay [1] came to 30 mg/kg. For the same compound, the ED50 in assay [2] was over 16 mg/kg.
Take `C=CCN1CN(c2ccccc2)C2(CCN(CCCN(c3ccc(F)cc3)c3ccc(F)cc3)CC2)C1=O`: the minimal effective dose in [1] is at most 10 mg/kg. The 50% effective dose (ED50) was determined as 1.06 mg/kg in assay [2] and 22 mg/kg in assay [3].
For `O=C1NCN(c2ccc(Cl)cc2)C12CCN(CCCN(c1ccc(F)cc1)c1ccc(F)cc1)CC2`, the minimal effective dose in [1] worked out at 30 mg/kg. The compound further registered an ED50 in assay [2] of 2 mg/kg.
For `CN1CN(c2ccc(F)cc2)C2(CCN(CCCN(c3ccc(F)cc3)c3ccc(F)cc3)CC2)C1=O`, the minimal effective dose in assay [1] is at most 10 mg/kg. For the same compound, the median effective dose (ED50) in [2] came out at 0.96 mg/kg; in [3] it was 54 mg/kg.
`O=C1NCN(c2ccccc2F)C12CCN(CCCN(c1ccc(F)cc1)c1ccc(F)cc1)CC2` returned an ED50 in assay [2] of over 16 mg/kg.
`O=C1N(COCc2ccccc2)CN(c2ccccc2)C12CCN(CCCN(c1ccc(F)cc1)c1ccc(F)cc1)CC2`: the minimal effective dose in assay [1] was determined as 100 mg/kg. In assay [2], this compound returned an ED50 of over 16 mg/kg.
On to `O=C1NCN(c2ccccc2)C12CCN(CCCN(c1ccc(F)cc1)c1ccc(F)cc1)CC2`, for which the minimal effective dose in [4] amounted to 2.5 mg/kg; in assay [1], 5 mg/kg. The IC50 (usually the concentration that gives 50% inhibition) in [5] was over 100 nM; in [9], over 1000 nM. Besides, the ED50 in assay [6] was found to be 2.8 mg/kg; in assay [3], 81 mg/kg; in assay [7] it was 30 mg/kg; in assay [8] it was 1.7 mg/kg.
With `O=C1N(CC2CC2)CN(c2ccccc2)C12CCN(CCCN(c1ccc(F)cc1)c1ccc(F)cc1)CC2`, the minimal effective dose in assay [1] amounted to 30 mg/kg. In addition, the ED50 in assay [2] is 8.39 mg/kg; in assay [3], 200 mg/kg.
Regarding `CN1CCN(C2=Nc3cc(Cl)ccc3Nc3ccccc32)CC1` [CLOZAPINE], the results for the minimal effective dose in assay [10] and in assay [1] were over 30 mg/kg and 10 mg/kg, respectively. Moreover, the ED50 was 14.4 mg/kg in assay [11], 133 mg/kg in assay [12], over 50 mg/kg in assay [13] and 4.1 mg/kg in assay [14].
In the case of `O=C1NCN(c2ccc(F)cc2)C12CCN(CCCN(c1ccc(F)cc1)c1ccc(F)cc1)CC2`, in assay [1], the minimal effective dose is at most 10 mg/kg. Moreover, the ED50 in assay [2] turned out to be 0.55 mg/kg; in [3], 4.5 mg/kg.
`Cc1ccc(N2CNC(=O)C23CCN(CCCN(c2ccc(F)cc2)c2ccc(F)cc2)CC3)cc1`: in [1], the minimal effective dose is at most 10 mg/kg. The ED50 in [2] is over 16 mg/kg.
Regarding `CC(=O)OCN1CN(c2ccccc2)C2(CCN(CCCN(c3ccc(F)cc3)c3ccc(F)cc3)CC2)C1=O`, the minimal effective dose in assay [1] was under 10 mg/kg. The 50% effective dose (ED50) in assay [2] stood at 1.03 mg/kg; in assay [3] it was 17 mg/kg.
Take `CC(C)c1ccc(N2CNC(=O)C23CCN(CCCN(c2ccc(F)cc2)c2ccc(F)cc2)CC3)cc1`: the minimal effective dose in assay [1] was over 100 mg/kg.
With `O=C1N(CO)CN(c2ccccc2)C12CCN(CCCN(c1ccc(F)cc1)c1ccc(F)cc1)CC2`, in assay [1], the minimal effective dose was under 10 mg/kg. The ED50 is 0.89 mg/kg in assay [2] and 11 mg/kg in [3].
With `COc1ccc(N2CNC(=O)C23CCN(CCCN(c2ccc(F)cc2)c2ccc(F)cc2)CC3)cc1`, the minimal effective dose in assay [1] came to 30 mg/kg. In addition, the median effective dose (ED50) in assay [2] is over 16 mg/kg.
For the compound `CN(C)CCCN1CN(c2ccccc2)C2(CCN(CCCN(c3ccc(F)cc3)c3ccc(F)cc3)CC2)C1=O`, the ED50 in assay [2] came out at 16 mg/kg; in assay [3], 200 mg/kg.
With `CN1CN(c2ccccc2)C2(CCN(CCCN(c3ccc(F)cc3)c3ccc(F)cc3)CC2)C1=O`, the minimal effective dose in [1] was at most 10 mg/kg. Besides, the ED50 in assay [2] was found to be 2.84 mg/kg; in assay [3], 33 mg/kg.
In the same order, the values of `CCN(CC)CCN1CN(c2ccccc2)C2(CCN(CCCN(c3ccc(F)cc3)c3ccc(F)cc3)CC2)C1=O` are at most 10 mg/kg, 5.65 mg/kg and 138 mg/kg.
On to `O=C(CCCN1CCC(O)(c2ccc(Cl)cc2)CC1)c1ccc(F)cc1` [HALOPERIDOL], for which the minimal effective dose in [10] and in assay [1] was 0.3 mg/kg in each case. The ED50 was found to be 0.14 mg/kg in [2]; 0.1 mg/kg in assay [3]; 0.3 mg/kg in assay [11]; 0.47 mg/kg in assay [12]; 2 mg/kg in [13]; 0.26 mg/kg in assay [14].
